From ChEMBL document CHEMBL5107978, “Identification of ligand linkage vectors for the development of p300/CBP degraders” (RSC Med Chem, 2022) come the findings set out here.

In assay [1] the target is T1, CREB-binding protein/Histone acetyltransferase p300 (Homo sapiens) (UniProt Q09472+Q92793). Description: Binding affinity to p300/CBP in human OPM-2 cell lysate assessed as p300 pull down and measured after 12 hrs by pulldown-based Western blot analysis. The class given is subcellular. A digest of the protocol:
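Biotinylated ligands coupled to streptavidin magnetic beads for 3 h at room temperature in 50 mM Tris pH 7.5, 300 mM NaCl, 0.05% NP40. Beads then incubated with OPM2 cell lysate overnight at 4°C, washed in binding buffer, boiled off in SDS loading buffer. Bound p300 detected by SDS-PAGE and anti-p300 immunoblot.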

In a further assay the test system is MM1.S. Description: Antiproliferative activity against human MM1.S cells assessed as reduction in cell proliferation incubated for 72 hrs by MTS assay. The assay is classed as functional, cell-based. The method, boiled down:
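MM1.S cells seeded at 2 × 10^5 cells/well, exposed 72 h in triplicate across 12.5–500 nM. Proliferation read by MTS dye absorbance. EC50 fitted with an [inhibitor] vs. normalized response model; uncertainty given as standard error.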

In assay [2] the target is T1, CREB-binding protein/Histone acetyltransferase p300 (Homo sapiens). Description: Protac activity at p300/CBP degradation in human MM1.S cells assessed as amount p300 remaining at 10 uM incubated for 24 hrs by pulldown-based Western blot analysis. The class given is cell-based. A digest of the protocol:
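MM1.S cells at 2 × 10^6 cells/well in RPMI 1640, pre-incubated 24 h at 37 °C, 5% CO2, then exposed 24 h at 1, 5 or 10 µM. RIPA lysates run on 3–8% tris-acetate SDS gels and probed for p300 and β-actin. Band intensity expressed relative to the lane's DMSO vehicle and β-actin loading control.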

Activity calls are given as the source filed them. The calls are words filed in the database; no cut-off is given here.

T1 sequence (Q09472 whole entry, looked up): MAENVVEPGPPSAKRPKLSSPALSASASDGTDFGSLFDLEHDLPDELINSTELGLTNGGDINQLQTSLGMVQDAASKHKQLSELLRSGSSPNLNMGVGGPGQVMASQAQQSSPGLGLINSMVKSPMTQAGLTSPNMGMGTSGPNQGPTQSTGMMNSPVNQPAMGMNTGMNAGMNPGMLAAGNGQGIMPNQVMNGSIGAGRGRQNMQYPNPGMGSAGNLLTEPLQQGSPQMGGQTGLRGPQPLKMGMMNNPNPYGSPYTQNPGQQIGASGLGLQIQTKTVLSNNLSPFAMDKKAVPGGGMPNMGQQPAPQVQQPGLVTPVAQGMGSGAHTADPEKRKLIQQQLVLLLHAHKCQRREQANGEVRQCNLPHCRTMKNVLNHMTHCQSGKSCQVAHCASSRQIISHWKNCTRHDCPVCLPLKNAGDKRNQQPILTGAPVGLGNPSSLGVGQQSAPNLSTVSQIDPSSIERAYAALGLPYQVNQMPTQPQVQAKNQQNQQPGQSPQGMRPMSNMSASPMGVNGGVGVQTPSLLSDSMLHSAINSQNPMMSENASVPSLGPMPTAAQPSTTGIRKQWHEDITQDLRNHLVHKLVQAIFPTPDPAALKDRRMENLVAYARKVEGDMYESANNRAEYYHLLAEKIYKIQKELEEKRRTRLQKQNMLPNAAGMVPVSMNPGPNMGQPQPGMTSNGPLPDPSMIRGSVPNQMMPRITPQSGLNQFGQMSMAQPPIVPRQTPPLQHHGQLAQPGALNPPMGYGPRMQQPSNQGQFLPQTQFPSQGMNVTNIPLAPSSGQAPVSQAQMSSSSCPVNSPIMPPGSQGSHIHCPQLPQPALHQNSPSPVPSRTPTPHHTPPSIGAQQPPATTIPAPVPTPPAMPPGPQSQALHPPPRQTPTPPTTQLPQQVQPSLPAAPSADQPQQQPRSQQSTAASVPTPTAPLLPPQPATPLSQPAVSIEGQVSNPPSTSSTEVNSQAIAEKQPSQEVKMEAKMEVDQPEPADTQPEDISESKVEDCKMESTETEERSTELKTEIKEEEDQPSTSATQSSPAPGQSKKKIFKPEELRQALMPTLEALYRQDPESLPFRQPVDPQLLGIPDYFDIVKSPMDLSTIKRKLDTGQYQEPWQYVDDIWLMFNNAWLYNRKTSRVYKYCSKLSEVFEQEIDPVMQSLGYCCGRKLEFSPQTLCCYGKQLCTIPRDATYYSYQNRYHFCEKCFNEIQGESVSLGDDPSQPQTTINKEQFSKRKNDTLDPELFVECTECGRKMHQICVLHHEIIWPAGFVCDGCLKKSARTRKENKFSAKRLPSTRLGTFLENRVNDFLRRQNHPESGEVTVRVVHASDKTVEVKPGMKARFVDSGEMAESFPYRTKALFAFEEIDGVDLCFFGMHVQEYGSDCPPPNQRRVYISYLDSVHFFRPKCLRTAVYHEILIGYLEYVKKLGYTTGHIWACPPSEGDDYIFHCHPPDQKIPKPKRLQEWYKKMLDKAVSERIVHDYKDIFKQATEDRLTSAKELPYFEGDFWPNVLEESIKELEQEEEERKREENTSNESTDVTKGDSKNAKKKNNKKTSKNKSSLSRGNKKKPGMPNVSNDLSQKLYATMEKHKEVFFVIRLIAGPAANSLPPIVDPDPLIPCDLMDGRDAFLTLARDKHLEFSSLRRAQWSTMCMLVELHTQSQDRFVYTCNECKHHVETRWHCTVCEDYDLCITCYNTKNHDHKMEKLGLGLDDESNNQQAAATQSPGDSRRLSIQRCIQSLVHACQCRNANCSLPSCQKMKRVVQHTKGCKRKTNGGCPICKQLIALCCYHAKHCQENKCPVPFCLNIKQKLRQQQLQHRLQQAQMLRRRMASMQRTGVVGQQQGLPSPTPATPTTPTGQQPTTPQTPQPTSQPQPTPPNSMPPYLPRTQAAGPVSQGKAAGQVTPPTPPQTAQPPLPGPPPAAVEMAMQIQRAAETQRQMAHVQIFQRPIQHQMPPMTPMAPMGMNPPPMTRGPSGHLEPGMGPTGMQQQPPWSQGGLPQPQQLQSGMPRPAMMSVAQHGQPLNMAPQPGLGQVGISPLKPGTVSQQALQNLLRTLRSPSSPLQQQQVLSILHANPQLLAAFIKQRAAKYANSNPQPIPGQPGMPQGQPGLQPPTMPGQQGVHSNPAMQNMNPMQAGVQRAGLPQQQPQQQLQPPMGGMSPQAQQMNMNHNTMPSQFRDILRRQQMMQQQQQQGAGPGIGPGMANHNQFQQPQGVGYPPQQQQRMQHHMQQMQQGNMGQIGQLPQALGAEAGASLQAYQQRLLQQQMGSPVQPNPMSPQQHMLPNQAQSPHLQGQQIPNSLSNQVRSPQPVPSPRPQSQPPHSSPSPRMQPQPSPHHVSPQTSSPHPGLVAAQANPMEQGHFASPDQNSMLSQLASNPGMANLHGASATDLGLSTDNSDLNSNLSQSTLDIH
T1 sequence (Q92793 whole entry, looked up): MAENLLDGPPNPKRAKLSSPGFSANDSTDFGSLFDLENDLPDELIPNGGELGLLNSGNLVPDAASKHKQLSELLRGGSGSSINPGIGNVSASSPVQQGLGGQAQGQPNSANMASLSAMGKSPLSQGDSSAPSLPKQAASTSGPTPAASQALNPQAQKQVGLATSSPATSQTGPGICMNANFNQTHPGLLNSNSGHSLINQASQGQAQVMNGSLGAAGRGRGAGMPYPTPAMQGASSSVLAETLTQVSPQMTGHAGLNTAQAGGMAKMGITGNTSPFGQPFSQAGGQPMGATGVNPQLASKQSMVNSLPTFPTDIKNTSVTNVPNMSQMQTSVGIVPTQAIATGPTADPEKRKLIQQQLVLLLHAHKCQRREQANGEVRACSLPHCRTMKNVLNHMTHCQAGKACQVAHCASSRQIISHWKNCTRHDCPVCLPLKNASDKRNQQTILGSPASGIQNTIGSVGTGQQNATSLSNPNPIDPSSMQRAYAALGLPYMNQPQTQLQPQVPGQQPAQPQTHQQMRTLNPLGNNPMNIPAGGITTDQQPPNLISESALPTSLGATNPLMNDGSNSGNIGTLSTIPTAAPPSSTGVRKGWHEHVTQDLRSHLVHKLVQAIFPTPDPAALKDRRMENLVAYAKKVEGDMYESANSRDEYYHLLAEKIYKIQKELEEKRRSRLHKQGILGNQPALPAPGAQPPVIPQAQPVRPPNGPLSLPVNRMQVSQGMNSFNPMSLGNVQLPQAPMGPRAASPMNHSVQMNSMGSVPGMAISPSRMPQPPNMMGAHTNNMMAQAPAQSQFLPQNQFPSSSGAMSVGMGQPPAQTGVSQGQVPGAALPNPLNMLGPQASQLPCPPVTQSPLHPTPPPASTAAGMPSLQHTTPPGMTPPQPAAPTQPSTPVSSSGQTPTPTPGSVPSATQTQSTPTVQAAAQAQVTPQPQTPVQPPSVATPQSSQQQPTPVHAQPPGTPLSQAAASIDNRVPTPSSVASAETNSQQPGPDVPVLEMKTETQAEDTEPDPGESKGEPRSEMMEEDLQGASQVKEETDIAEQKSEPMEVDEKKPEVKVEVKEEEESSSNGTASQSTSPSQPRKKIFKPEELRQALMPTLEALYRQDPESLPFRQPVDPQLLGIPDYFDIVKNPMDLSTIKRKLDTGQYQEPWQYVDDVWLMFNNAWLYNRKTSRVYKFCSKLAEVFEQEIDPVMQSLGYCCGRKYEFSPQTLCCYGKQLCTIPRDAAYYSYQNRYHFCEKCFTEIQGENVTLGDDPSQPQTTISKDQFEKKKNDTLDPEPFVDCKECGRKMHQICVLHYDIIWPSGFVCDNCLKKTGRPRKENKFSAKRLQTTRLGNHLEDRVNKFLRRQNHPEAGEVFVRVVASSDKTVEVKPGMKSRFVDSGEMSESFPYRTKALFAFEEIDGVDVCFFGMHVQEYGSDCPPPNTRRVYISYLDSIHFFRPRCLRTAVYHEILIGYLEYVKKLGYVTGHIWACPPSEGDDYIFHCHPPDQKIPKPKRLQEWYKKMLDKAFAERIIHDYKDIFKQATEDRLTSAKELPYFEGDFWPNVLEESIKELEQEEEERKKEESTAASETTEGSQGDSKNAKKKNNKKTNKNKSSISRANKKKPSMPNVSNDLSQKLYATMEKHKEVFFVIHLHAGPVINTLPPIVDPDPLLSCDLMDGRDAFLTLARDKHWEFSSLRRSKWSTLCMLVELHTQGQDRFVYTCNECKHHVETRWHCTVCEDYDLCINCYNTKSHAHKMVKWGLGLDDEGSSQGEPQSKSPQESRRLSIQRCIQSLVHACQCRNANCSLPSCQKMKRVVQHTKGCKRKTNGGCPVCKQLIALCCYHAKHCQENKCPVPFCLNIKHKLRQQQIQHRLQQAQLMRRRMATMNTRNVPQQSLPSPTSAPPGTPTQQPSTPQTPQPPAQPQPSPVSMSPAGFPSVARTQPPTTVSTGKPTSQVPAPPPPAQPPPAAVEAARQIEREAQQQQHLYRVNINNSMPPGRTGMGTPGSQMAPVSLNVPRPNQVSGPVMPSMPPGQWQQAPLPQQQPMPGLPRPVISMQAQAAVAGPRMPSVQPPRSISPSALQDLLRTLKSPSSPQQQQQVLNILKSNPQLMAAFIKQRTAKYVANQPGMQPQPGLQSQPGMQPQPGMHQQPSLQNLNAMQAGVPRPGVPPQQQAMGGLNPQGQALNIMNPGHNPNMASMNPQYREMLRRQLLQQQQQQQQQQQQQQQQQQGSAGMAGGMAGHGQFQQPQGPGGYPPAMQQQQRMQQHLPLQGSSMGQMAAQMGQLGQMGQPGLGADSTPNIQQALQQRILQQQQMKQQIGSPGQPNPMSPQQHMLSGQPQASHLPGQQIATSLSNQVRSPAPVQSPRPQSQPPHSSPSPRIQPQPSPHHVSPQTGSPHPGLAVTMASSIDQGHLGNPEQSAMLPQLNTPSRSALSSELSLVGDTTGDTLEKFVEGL

For `CNC(=O)Nc1ccc2c(c1)CC[C@@]21OC(=O)N(CC(=O)N(Cc2ccc(F)cc2)[C@@H](C)C(F)(F)F)C1=O` [A-485], the outcome in assay [1] was Active. For the same compound, the half-maximal effective concentration (EC50) in the assay on MM1.S is 139 nM. Consider `C[C@H](N(Cc1ccc(F)cc1)C(=O)CN1C(=O)O[C@@]2(CCc3cc(NC(=O)NCCOCCOCCOCCNc4cccc5c4C(=O)N(C4CCC(=O)NC4=O)C5=O)ccc32)C1=O)C(F)(F)F` (stereo partly drawn), for which, in assay [2], the Activity is 18%.

Take `C[C@H](N(Cc1ccc(F)cc1)C(=O)CN1C(=O)O[C@@]2(CCc3cc(NC(=O)NCCCCNc4cccc5c4C(=O)N(C4CCC(=O)NC4=O)C5=O)ccc32)C1=O)C(F)(F)F` (stereo partly drawn): the Activity in assay [2] was found to be 42%. `C[C@H](N(Cc1ccc(F)cc1)C(=O)CN1C(=O)O[C@@]2(CCc3cc(NC(=O)NCCOCCOCCNc4cccc5c4C(=O)N(C4CCC(=O)NC4=O)C5=O)ccc32)C1=O)C(F)(F)F` (stereo partly drawn): in assay [2], the Activity stood at 49%. Moreover, the EC50 with MM1.S is 294 nM. On to `C[C@H](N(Cc1ccc(F)cc1)C(=O)CN1C(=O)O[C@@]2(CCc3cc(NC(=O)NCCOCCOCCOCCOCCNc4cccc5c4C(=O)N(C4CCC(=O)NC4=O)C5=O)ccc32)C1=O)C(F)(F)F` (stereo partly drawn), for which the Activity in assay [2] was 9%. In addition, in the assay on MM1.S, the 50% effective concentration (EC50) was 422 nM.
